Test results taken from ChEMBL document CHEMBL1156051, “Synthesis and evaluation of lysophosphatidylserine analogues as inducers of mast cell degranulation. Potent activities of lysophosphatidylthreonine and its 2-deoxy derivative” (J Med Chem, 2009).
One block for each compound: values may come before it. Calls of active or inactive are those of the source. The rule behind the calls is not given here.

Legend:
[1] = test system: CHO-K1; assay: Inhibition of forskolin-induced cAMP production in CHOK1 cells at 0.01 to 10 uM after 30 mins by EIA; format: functional, cell-based; settings: Cricetulus griseus
In short: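 Mock-transfected CHO-K1 cells were cultured overnight and pretreated 20 min with 0.5 mM IBMX, then costimulated with analogue and 25 μM forskolin for 30 min at 37 C; accumulated cAMP was measured by EIA.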

[2] = test system: Rattus norvegicus; assay: Effect on hypothermic effect in Wistar rat assessed as reduction in rectal temperature at 20 to 100 ug, iv measured every 5 to 10 mins for 60 mins; format: functional, organism-based
In short: (§1)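 Analogue suspended in PBS with 0.1% BSA and given intravenously; rectal temperature read with a rectal probe every 5 or 10 min for 60 min. Means ± SE of three independent experiments.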

[3] = test system: Mast cell; assay: Induction of C57BL/6 mouse peritoneal mast cell degradation assessed as concanavalin A-induced histamine release at 0.01 to 10 uM after 15 mins fluorometric assay; format: functional, cell-based
In short: (§2)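 Peritoneal mast cells at 5 × 10^4/mL in HEPES-buffered Tyrode stimulated with analogue plus 10 μg/mL concanavalin A for 15 min at 37 C. Supernatant histamine measured fluorometrically and expressed as percent of total cell histamine. Means ± SE of three independent experiments.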

[4] = species on record: Rattus norvegicus; assay: Ratio of compound activity over lysophosphatidylserine activity for induction of hypothermic effect in Wistar rat; format: functional
[5] = species on record: Mus musculus; assay: Ratio of compound activity over lysophosphatidylserine activity for induction of hypothermic effect in C57BL/6 mouse; format: functional
[6] = test system: Mast cell; assay: Ratio of lysophosphatidylserine EC50 to compound EC50 for induction of concanavalin A-stimulated Wistar rat peritoneal mast cell […] associated histamine release; format: functional
[7] = test system: Mast cell; assay: Induction of Wistar rat peritoneal mast cell degradation assessed as anti-DNP IgE-induced histamine release at 0.01 to 10 uM after 15 mins fluorometric assay; format: functional, cell-based
[8] = Cytotoxicity against concanavalin A-stimulated Wistar rat peritoneal mast cells assessed as LDH release at 50 uM; format: cell-based
[9] = target: Probable G-protein coupled receptor 34 (Mus musculus) (UniProt Q9R1K6); assay: Activation of mouse GPR34 expressed in CHOK1 cells assessed as increase in intracellular calcium level by spectrofluorimetry; format: functional, cell-based; settings: CHO-K1
In short: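 Fura-2-loaded CHO-K1 cells stably expressing flag-tagged GPR34 (G418 selection, then anti-flag immunomagnetic positive selection), stimulated with analogue at 2 μM; [Ca2+]i read fluorometrically as ratio of 500 nm emission at 340/380 nm excitation.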

[10] = target: Probable G-protein coupled receptor 34 (Mus musculus) (UniProt Q9R1K6); assay: Activation of mouse GPR34 expressed in CHOK1 cells assessed as phosphorylated ERK level at 0.01 to 10 uM by Western blotting; format: cell-based; settings: CHO-K1
In short: (§3)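 Serum-starved CHO-K1 cells stably expressing flag-tagged GPR34 were stimulated with analogue for 5 min at 37 C and stopped by rapid cooling on ice. Lysates (6 μg protein) were Western blotted with antibodies to phospho-p42/p44 and total p42/p44 MAP kinase. Mock-transfected cells served as control.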

[11] = test system: G protein-coupled receptor 34 (Mus musculus); assay: Activation of mouse GPR34 expressed in CHOK1 cells assessed as total ERK level at 0.01 to 10 uM by Western blotting; settings: CHO-K1
[12] = test system: Mus musculus; assay: Effect on hypothermic effect in C57BL/6 mouse assessed as reduction in rectal temperature at 1 to 5 ug, iv measured every 5 to 10 mins for 60 mins; format: functional, organism-based; in short: as §1
[13] = test system: CHO-K1; assay: Increase in MAPK level in CHOK1 cells at 0.01 to 10 uM by Western blotting; format: functional, cell-based; settings: Cricetulus griseus
In short: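 Serum-starved mock (empty vector) transfected CHO-K1 cells were stimulated for 5 min at 37 C and cooled on ice to stop. Lysates (6 μg protein) were Western blotted for phospho- and total p42/p44 MAP kinase.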

[14] = test system: CHO-K1; assay: Increase in intracellular calcium level in CHOK1 cells by spectrofluorimetry; format: functional, cell-based; settings: Cricetulus griseus
In short: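 Fura-2-loaded mock-transfected CHO-K1 cells were stimulated at 2 μM; [Ca2+]i read as 500 nm emission ratio at 340/380 nm excitation.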

[15] = test system: Mast cell; assay: Ratio of compound activity over lysophosphatidylserine activity for induction of anti-DNP IgE-stimulated Wistar rat peritoneal mast cell […] associated histamine release; format: functional
[16] = target: Probable G-protein coupled receptor 34 (Mus musculus) (UniProt Q9R1K6); assay: Activation of mouse GPR34 expressed in CHOK1 cells assessed as inhibition of forskolin-induced cAMP production at 0.01 to 10 uM after 30 mins by EIA; format: functional, cell-based; settings: CHO-K1
In short: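 CHO-K1 stably expressing flag-tagged mouse GPR34, cultured overnight, pretreated 20 min with 0.5 mM IBMX, then costimulated with analogue plus 25 μM forskolin for 30 min at 37 C; cAMP measured by EIA, level without ligand set as 100%.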

[17] = test system: Mast cell; assay: Ratio of lysophosphatidylserine EC50 to compound EC50 for induction of concanavalin A-stimulated C57BL/6 mouse peritoneal mast cell […] associated histamine release; format: functional
[18] = test system: G protein-coupled receptor 34 (Mus musculus); assay: Activation of mouse GPR34 expressed in CHOK1 cells assessed as phosphorylated ERK level at 0.01 to 10 uM by Western blotting; settings: CHO-K1
[19] = test system: G protein-coupled receptor 34 (Mus musculus); assay: Activation of mouse GPR34 expressed in CHOK1 cells assessed as increase in intracellular calcium level by spectrofluorimetry; settings: CHO-K1
[20] = test system: Mast cell; assay: Induction of Wistar rat peritoneal mast cell degranulation assessed as concanavalin A-induced histamine release at 0.03 uM pretreated for 15 mins measured after washout with 0.5% fatty acid-free BSA by fluorometric assay; format: functional, cell-based
In short: (§4)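 Rat peritoneal mast cells preincubated with analogue, then washed with buffer containing 0.01% or 0.5% fatty-acid-free BSA. Cells then challenged with concanavalin A, and histamine release measured.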

[21] = test system: Mast cell; assay: Induction of Wistar rat peritoneal mast cell degranulation assessed as concanavalin A-induced histamine release at 0.03 uM pretreated for 15 mins measured after washout with 0.01% fatty acid-free BSA by fluorometric assay; format: functional, cell-based; in short: as §4
[22] = test system: Mast cell; assay: Induction of Wistar rat peritoneal mast cell degradation assessed as concanavalin A-induced histamine release after 15 mins fluorometric assay; format: functional, cell-based; settings: 0.25 h
In short: (§5)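 Peritoneal mast cells at 5 × 10^4/mL in HEPES-buffered Tyrode stimulated with analogue plus 100 μg/mL concanavalin A for 15 min at 37 C. Supernatant histamine measured fluorometrically and expressed as percent of total cell histamine. Means ± SE of three independent experiments.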

[23] = target: Probable G-protein coupled receptor 34 (Mus musculus) (UniProt Q9R1K6); assay: Activation of mouse GPR34 expressed in CHOK1 cells assessed as total ERK level at 0.01 to 10 uM by Western blotting; format: cell-based; settings: CHO-K1; in short: as §3
[24] = test system: Mus musculus; assay: Increase in plasma histamine level in iv dosed C57BL/6 mouse after 2 mins by EIA; format: functional, organism-based
In short: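 Mice injected i.v. with analogue in PBS with 0.1% BSA; blood taken 2 min after injection and plasma histamine measured by enzyme immunoassay. Means ± SE of three independent experiments.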

[25] = test system: Mast cell; assay: Induction of Wistar rat peritoneal mast cell degradation assessed as concanavalin A-induced histamine release at 0.01 to 10 uM after 15 mins fluorometric assay; format: functional, cell-based; in short: as §5
[26] = test system: Mast cell; assay: Induction of C57BL/6 mouse peritoneal mast cell degradation assessed as concanavalin A-induced histamine release after 15 mins fluorometric assay; format: functional, cell-based; settings: C57BL/6, Mast cell, 0.25 h; in short: as §2
[27] = test system: Mus musculus; assay: Effect on hypothermic effect in iv dosed C57BL/6 mouse assessed as reduction in rectal temperature measured every 5 to 10 mins for 60 mins; format: functional, organism-based; in short: as §1
[28] = test system: Rattus norvegicus; assay: Effect on hypothermic effect in iv dosed Wistar rat assessed as reduction in rectal temperature measured every 5 to 10 mins for 60 mins; format: functional, organism-based; in short: as §1
[29] = test system: Mus musculus; assay: Effect on hypothermic effect in C57BL/6 mouse assessed as reduction in rectal temperature at 25 to 100 ug, iv measured every 5 to 10 mins for 60 mins; format: functional, organism-based
In short: (§6)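 Analogue suspended in PBS with 0.1% BSA and injected iv into C57BL/6 mice or Wistar rats; rectal temperature recorded by probe every 5 or 10 min for 60 min. Means of three independent experiments.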

[30] = test system: Rattus norvegicus; assay: Effect on hypothermic effect in Wistar rat assessed as reduction in rectal temperature at 20 to 200 ug, iv measured every 5 to 10 mins for 60 mins; format: functional, organism-based; in short: as §6
[31] = test system: Mast cell; assay: Stimulation of mouse bone marrow-derived mast cell degranulation; format: functional, cell-based
[32] = test system: Mus musculus; assay: Effect on hypothermic effect in mast cell-deficient WBB6F1 mouse assessed as reduction in rectal temperature at 10 ug, iv measured every 5 to 10 mins for 60 mins; format: functional, organism-based
In short: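 W/Wv mast cell-deficient mice, with C57BL/6 as comparison, were given 10 μg iv in PBS containing 0.1% BSA. Rectal temperature was monitored every 5 or 10 min for 60 min. Three independent experiments.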

Chain of Probable G-protein coupled receptor 34 (Mus musculus) (Q9R1K6 whole entry): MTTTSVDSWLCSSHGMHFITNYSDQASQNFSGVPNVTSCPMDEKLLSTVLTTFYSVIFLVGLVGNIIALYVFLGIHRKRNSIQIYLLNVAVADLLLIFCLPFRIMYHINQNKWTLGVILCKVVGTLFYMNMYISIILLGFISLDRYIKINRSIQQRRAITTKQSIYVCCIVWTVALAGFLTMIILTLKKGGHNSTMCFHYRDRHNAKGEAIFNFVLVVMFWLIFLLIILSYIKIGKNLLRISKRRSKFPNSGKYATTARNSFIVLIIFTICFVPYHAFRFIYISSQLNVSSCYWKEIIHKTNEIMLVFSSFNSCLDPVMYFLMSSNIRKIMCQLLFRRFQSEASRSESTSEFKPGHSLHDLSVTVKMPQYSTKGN

SMILES: CCCCCCCCCCCCCCCCCC(=O)OC[C@@H](O)COP(=O)(O)O[C@H](C)[C@H](N)C(=O)O
Activity [1]: inactive
Activity [2]: Active
Activity [3]: Active
Ratio [4]: 50
Ratio [5]: 20
Ratio EC50 [6]: 10
Activity [7]: Active
Activity [8]: Non-toxic
Activity [9]: inactive
Activity [10]: inactive
Activity [11]: inactive
Activity [12]: Active
Activity [13]: inactive
Activity [14]: inactive
Ratio [15]: 10
Activity [16]: inactive
Ratio EC50 [17]: 10
Activity [18]: inactive
Activity [19]: inactive
Activity [20]: inactive
Activity [21]: Active
EC50 [22]: 40 nM
Activity [23]: inactive
Activity [24]: Active
Activity [25]: Active
EC50 [26]: 10 nM

SMILES: CCCCCCCCCCCCCCCCCC(=O)OC[C@H](O)COP(=O)(O)OC[C@H](N)C(=O)O
EC50 [22]: 1000 nM
EC50 [26]: 70 nM

SMILES: CCCCCCCCCCCCCCCCCC(=O)N(C)C[C@@H](O)COP(=O)(O)OC[C@H](N)C(=O)O
Activity [3]: inactive
EC50 [22]: 10000 nM
Activity [25]: inactive

SMILES: CCCCCCCCCCCCCCCCCC(=O)OC[C@@H](O)COP(=O)(O)O[C@@H](C)[C@H](N)C(=O)O
Activity [27]: inactive
Activity [28]: inactive
EC50 [22]: 2000 nM
EC50 [26]: 200 nM

SMILES: CCCCCCCCCCCCCCCCCC(=O)OC[C@@H](O)COP(=O)(O)OC[C@H](N)C(=O)O
Activity [1]: inactive
Activity [29]: Active
Activity [7]: Active
Activity [8]: Non-toxic
Activity [9]: Active
Activity [30]: Active
Activity [10]: Active
Activity [13]: inactive
Activity [14]: inactive
Activity [16]: Active
Activity [31]: inactive
Activity [32]: inactive
EC50 [22]: 400 nM
Activity [23]: Active
EC50 [26]: 100 nM

SMILES: CCCCCCCCCCCC(=O)OC[C@@H](O)COP(=O)(O)O[C@H](C)[C@H](N)C(=O)O
EC50 [22]: 150 nM
EC50 [26]: 50 nM

SMILES: CCCCCCCCCCCC(=O)OC[C@@H](O)COP(=O)([O-])OCC[N+](C)(C)C [LYSOPHOSPHATIDYLCHOLINE]
Activity [8]: Toxic

Second part, led by results:

EC50 [22]: 5000 nM
SMILES: CCCCCCCCCCCCCCCCCC(=O)OC[C@@H](COP(=O)(O)OC[C@H](N)C(=O)O)OC

EC50 [22]: > 10000 nM
SMILES: CCCCCCCCCCCCCCCC(=O)OCCCOP(=O)(O)O[C@H](C)[C@@H](N)C(=O)O
Activity [27]: inactive
Activity [28]: inactive

EC50 [22]: > 10000 nM
SMILES: CCCCCCCCCCCCCCCCCC(=O)OC[C@@H](O)COP(=O)(O)O[C@@H]1CN[C@@H](C(=O)O)C1
Activity [3]: inactive
Activity [25]: inactive

EC50 [22]: > 10000 nM
SMILES: CCCCCCCCCCCCCCCCCC(=O)OC[C@@H](O)COP(=O)(O)OC[C@H](N)C(=O)OC
Activity [3]: inactive
Activity [25]: inactive

EC50 [22]: 500 nM
EC50 [26]: 40 nM
SMILES: CCCCCCCCCCCCCCCCCC(=O)OCCCOP(=O)(O)OC[C@H](N)C(=O)O
